The target of experiment [1] is Serine/threonine-protein kinase B-raf (Homo sapiens, UniProt P15056). The experiment in a line: Inhibition of BRAF Lys2 labeling site in human Huh-7 cell lysate at 1 uM by KiNativ Profiling analysis relative to control. Format: subcellular.
The target in experiment [2] is Epidermal growth factor receptor (Homo sapiens) (UniProt P00533). Nature of the experiment: Inhibition of EGFR Lys1 labeling site harbouring IPVAIKELR in human Huh-7 cell lysate at 1 uM by KiNativ Profiling analysis relative to control. Format: subcellular.
The target in experiment [3] is Ribosomal protein S6 kinase alpha-4 (Homo sapiens) (UniProt O75676). The experiment in a line: Inhibition of MSK2 domain1 ATP labeling site in human Huh-7 cell lysate at 1 uM by KiNativ Profiling analysis relative to control. Format: subcellular.
Experiment [4] concerns the target T1, Phosphatidylinositol 5-phosphate 4-kinase type-2 gamma (Homo sapiens) (UniProt Q8TBX8).
T1 sequence (whole entry): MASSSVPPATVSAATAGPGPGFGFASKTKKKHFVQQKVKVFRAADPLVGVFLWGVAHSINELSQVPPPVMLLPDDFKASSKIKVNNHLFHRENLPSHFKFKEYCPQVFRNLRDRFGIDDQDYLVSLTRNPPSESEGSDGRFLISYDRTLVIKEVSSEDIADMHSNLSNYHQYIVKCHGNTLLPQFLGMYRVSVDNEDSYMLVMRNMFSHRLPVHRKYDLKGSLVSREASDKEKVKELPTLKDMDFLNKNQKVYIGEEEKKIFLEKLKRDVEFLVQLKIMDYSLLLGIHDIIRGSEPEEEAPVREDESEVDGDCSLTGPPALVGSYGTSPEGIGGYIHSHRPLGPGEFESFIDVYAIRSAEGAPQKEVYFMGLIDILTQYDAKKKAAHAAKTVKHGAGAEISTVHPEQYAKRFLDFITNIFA
Nature of the experiment: Inhibition of PIP4K2C ATP labeling site harbouring VKELPTLKDMDFLNK in human Huh-7 cells at 1 uM by KiNativ Profiling analysis relative to control. Format: cell-based.

Experiment [5] addresses cAMP-dependent protein kinase catalytic subunit alpha (Homo sapiens) (UniProt P17612). Nature of the experiment: Inhibition of PKAC alpha (unknown origin) at 1 uM by Ambit Kinomescan binding assay relative to control. The procedure, abridged: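 In vitro ATP-site competition binding assay against a panel of over 420 kinases (KinomeScan), with compound tested at 10 or 1 μM.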

Experiment [6] addresses TGF-beta receptor type-1 (Homo sapiens) (UniProt P36897). Nature of the experiment: Inhibition of TGFBR1 (unknown origin) at 1 uM by Ambit Kinomescan binding assay relative to control.
The target in experiment [7] is Phosphatidylinositol 4-kinase beta (Homo sapiens) (UniProt Q9UBF8). Nature of the experiment: Inhibition of PI4KB ATP labeling site harbouring VPHTQAVVLNSKDKAPYLIYVEVLECENFDTTSVPAR in human A-375 cells at 5 uM by KiNativ Profiling analysis relative to control. Format: cell-based.
Phosphatidylinositol 4-kinase beta (Homo sapiens), sequence (Q9UBF8 2-816 limits assumed): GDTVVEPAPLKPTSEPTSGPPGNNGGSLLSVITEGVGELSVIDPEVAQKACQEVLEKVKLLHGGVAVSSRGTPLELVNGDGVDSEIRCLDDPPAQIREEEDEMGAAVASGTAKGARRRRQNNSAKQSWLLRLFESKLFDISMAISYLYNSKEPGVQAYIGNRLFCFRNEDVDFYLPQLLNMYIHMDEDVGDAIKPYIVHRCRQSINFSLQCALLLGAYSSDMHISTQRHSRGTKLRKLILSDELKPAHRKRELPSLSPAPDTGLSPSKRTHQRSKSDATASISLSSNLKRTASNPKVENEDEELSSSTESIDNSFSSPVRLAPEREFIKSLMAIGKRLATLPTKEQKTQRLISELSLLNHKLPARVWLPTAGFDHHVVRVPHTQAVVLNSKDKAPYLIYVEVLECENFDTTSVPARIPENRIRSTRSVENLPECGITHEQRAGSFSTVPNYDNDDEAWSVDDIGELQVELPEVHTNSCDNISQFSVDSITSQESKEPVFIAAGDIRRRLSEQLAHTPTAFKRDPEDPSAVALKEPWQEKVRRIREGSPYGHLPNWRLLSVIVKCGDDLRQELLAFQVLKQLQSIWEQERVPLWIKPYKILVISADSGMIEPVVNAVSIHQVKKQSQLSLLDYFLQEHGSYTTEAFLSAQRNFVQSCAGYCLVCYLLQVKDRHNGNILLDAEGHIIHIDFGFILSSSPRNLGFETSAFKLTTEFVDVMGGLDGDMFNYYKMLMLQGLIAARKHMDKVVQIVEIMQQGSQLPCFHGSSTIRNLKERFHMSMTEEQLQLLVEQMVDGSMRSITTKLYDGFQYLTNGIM
For experiment [8], the target named is Ribosomal protein S6 kinase alpha-1 (Homo sapiens) (UniProt Q15418). The experiment in a line: Inhibition of RSK1 domain1 ACT labeling site in human A-375 cells at 5 uM by KiNativ Profiling analysis relative to control. Format: cell-based.
Ribosomal protein S6 kinase alpha-1 (Homo sapiens), sequence (Q15418 whole entry, the tested form may be a part): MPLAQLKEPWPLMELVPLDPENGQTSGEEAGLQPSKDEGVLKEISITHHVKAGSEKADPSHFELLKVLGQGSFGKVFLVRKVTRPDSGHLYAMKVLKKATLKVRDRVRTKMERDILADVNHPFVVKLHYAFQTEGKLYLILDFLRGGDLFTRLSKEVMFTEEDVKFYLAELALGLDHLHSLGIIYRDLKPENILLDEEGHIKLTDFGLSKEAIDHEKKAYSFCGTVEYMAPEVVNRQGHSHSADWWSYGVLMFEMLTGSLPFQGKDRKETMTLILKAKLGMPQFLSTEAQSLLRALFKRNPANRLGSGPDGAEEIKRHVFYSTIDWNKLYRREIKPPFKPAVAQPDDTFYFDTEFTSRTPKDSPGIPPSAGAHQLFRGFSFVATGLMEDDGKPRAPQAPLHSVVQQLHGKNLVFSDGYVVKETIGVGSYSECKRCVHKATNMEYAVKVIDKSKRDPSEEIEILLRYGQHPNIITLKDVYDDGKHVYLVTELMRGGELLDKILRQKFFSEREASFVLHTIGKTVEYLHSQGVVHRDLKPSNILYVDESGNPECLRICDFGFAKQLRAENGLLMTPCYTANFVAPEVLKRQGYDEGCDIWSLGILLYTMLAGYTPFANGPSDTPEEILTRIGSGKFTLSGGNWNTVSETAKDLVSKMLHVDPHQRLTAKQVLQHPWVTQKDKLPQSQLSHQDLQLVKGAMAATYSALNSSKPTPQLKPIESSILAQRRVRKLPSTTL
In experiment [9] the target is Rhodopsin kinase GRK1 (Homo sapiens) (UniProt Q15835). The experiment in a line: Inhibition of GRK1 (unknown origin) at 1 uM by Ambit Kinomescan binding assay relative to control; values are per cent of control.
Rhodopsin kinase GRK1 (Homo sapiens), sequence (Q15835 whole entry): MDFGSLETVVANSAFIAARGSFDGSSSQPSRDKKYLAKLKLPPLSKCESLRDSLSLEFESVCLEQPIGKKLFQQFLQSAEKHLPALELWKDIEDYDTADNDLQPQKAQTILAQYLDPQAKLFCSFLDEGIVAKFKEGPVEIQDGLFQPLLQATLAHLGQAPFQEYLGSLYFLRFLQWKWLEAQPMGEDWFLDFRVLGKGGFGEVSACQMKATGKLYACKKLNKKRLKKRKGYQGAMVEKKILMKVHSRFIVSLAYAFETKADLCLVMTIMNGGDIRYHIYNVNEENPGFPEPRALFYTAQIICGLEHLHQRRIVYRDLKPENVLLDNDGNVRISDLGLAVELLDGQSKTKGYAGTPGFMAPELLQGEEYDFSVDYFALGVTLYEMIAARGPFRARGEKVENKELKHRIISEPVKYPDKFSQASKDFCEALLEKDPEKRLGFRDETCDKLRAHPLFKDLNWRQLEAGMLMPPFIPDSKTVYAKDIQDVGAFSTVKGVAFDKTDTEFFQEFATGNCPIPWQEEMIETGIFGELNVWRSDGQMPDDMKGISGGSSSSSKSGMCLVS
Experiment [10] deals with Calcium-dependent protein kinase 1 (Plasmodium falciparum) (UniProt P62344). Nature of the experiment: Inhibition of Plasmodium falciparum PFCDPK1 at 1 uM by Ambit Kinomescan binding assay relative to control; values are per cent of control.
Calcium-dependent protein kinase 1 (Plasmodium falciparum), sequence (P62344 2-524 limits assumed): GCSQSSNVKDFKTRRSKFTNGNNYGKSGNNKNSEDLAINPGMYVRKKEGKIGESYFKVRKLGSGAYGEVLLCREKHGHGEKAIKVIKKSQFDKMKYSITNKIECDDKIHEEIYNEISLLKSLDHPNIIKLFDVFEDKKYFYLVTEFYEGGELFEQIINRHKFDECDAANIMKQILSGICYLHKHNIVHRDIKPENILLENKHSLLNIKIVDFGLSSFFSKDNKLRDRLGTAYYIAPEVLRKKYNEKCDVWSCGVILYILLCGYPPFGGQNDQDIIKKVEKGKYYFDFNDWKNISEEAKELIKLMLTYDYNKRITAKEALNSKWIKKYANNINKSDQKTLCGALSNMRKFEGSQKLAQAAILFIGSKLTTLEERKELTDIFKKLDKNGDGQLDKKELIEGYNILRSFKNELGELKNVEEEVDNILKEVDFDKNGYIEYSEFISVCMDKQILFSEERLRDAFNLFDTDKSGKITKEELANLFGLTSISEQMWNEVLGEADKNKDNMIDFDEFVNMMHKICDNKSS
The test system of experiment [11] is Epidermal growth factor receptor (Homo sapiens), P00533 [UNDEFINED MUTATION]. The experiment in a line: Inhibition of EGFR S752-I759del mutant (unknown origin) at 10 uM by Ambit Kinomescan binding assay relative to control.
Experiment [12] has as its target Mitogen-activated protein kinase 15 (Homo sapiens) (UniProt Q8TD08). Nature of the experiment: Inhibition of ERK8 (unknown origin) at 10 uM by Ambit Kinomescan binding assay.
The target in experiment [13] is Serine/threonine-protein kinase Nek2 (Homo sapiens) (UniProt P51955). Nature of the experiment: Inhibition of NEK2 (unknown origin) at 10 uM by Ambit Kinomescan binding assay.
Serine/threonine-protein kinase Nek2 (Homo sapiens), sequence (P51955 whole entry): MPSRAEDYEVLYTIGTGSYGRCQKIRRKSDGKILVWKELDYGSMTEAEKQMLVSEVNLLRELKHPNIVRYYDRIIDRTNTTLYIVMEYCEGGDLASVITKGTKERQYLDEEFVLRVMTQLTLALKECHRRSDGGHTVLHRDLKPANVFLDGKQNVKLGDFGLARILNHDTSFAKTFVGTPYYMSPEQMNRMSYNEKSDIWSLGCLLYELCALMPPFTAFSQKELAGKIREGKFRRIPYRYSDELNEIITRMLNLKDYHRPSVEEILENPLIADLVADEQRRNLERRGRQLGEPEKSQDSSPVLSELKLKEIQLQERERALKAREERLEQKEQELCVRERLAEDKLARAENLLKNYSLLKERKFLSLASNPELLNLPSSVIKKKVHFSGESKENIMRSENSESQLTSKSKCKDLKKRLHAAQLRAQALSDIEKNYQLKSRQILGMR
Experiment [14] has as its target T2, Serine/threonine-protein kinase LATS2 (Homo sapiens) (UniProt Q9NRM7).
T2 sequence (whole entry): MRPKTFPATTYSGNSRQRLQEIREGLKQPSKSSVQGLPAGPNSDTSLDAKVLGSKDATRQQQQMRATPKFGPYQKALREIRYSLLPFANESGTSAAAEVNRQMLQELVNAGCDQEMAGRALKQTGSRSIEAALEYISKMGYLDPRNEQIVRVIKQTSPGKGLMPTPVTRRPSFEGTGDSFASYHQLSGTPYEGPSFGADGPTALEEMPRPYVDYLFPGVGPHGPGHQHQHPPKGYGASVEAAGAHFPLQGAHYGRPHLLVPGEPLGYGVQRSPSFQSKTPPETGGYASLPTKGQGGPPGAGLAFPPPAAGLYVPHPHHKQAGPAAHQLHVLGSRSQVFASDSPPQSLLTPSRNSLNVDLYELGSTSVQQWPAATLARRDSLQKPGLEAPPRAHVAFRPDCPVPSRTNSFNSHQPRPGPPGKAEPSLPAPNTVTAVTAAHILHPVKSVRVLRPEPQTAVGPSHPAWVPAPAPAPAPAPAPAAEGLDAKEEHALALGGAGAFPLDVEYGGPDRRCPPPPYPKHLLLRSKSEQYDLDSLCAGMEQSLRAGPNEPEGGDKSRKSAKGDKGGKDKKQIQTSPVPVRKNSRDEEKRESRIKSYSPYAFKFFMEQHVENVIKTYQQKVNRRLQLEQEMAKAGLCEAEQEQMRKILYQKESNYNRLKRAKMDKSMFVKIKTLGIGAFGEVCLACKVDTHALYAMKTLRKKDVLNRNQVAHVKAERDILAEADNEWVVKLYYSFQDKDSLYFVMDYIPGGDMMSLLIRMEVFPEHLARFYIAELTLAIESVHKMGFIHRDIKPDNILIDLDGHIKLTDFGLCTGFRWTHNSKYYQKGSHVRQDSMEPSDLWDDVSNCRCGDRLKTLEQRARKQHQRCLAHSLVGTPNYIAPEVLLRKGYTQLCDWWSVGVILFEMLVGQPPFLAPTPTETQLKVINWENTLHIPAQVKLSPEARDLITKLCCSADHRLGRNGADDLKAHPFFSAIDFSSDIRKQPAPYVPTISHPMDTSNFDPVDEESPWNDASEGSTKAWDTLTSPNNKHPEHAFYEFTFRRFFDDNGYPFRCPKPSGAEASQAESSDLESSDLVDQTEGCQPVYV
Nature of the experiment: Inhibition of LATS2 Lys2 labeling site in human A-375 cells at 5 uM by KiNativ Profiling analysis relative to control. Format: cell-based.

Experiment [15] concerns the target Tyrosine-protein kinase Yes (Homo sapiens) (UniProt P07947). Nature of the experiment: Inhibition of YES ACT labeling site in human Huh-7 cells at 10 uM by KiNativ Profiling analysis relative to control. Format: cell-based.

Calls of active or inactive are those of the source. The calls are words filed in the database; no cut-off is given here.

Tyrosine-protein kinase Yes (Homo sapiens), sequence (P07947 2-543 limits assumed): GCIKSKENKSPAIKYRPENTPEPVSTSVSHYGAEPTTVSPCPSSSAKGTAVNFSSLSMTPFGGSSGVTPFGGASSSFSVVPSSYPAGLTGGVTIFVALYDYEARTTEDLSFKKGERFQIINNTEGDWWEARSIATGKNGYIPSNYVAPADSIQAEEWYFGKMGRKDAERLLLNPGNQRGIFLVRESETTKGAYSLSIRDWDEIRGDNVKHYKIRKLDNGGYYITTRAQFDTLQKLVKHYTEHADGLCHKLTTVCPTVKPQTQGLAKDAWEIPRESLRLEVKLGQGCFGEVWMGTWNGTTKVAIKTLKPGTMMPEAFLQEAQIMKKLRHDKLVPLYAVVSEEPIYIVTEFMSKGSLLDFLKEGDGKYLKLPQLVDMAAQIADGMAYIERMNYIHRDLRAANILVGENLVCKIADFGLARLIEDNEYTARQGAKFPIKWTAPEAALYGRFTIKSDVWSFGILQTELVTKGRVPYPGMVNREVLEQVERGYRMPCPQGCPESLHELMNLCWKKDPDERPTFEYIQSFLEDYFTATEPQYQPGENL
Serine/threonine-protein kinase B-raf, sequence (P15056 whole entry): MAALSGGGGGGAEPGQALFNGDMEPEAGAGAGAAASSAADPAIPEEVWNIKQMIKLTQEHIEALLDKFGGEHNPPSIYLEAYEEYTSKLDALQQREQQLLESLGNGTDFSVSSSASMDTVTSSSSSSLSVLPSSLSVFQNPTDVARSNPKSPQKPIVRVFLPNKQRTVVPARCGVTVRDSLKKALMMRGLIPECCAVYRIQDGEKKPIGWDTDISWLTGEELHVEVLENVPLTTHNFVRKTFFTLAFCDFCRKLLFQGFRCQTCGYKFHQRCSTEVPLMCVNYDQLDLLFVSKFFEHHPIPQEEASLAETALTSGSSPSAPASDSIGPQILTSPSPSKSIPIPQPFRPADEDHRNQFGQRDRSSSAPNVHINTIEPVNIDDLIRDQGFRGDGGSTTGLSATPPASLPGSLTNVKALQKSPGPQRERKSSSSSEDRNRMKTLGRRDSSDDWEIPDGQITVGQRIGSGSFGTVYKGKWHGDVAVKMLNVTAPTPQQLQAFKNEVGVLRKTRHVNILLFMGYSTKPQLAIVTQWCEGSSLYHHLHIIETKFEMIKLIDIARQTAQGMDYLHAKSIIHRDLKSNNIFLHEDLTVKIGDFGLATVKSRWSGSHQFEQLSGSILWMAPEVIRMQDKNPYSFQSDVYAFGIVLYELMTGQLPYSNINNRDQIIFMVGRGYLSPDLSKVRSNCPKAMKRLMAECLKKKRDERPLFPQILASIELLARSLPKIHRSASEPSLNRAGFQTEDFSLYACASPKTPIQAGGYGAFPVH
Mitogen-activated protein kinase 15 (Homo sapiens), sequence (Q8TD08 whole entry): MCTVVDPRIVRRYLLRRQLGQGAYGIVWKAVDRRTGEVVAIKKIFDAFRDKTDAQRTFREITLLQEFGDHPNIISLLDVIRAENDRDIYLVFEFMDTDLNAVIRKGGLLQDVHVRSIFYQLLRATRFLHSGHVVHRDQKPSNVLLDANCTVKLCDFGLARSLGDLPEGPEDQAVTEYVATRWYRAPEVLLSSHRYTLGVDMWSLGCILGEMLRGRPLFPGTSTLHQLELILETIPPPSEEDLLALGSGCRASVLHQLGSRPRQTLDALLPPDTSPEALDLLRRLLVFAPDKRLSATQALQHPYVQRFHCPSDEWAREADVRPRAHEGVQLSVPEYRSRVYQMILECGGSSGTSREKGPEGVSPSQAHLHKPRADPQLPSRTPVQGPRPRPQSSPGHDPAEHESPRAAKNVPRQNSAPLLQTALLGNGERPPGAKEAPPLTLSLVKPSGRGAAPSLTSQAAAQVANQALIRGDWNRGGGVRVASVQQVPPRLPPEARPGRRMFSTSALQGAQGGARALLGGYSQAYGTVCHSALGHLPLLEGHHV

As a reminder, the inhibition is the change of the read-out against control, counted positive when it falls. With `CNc1cc(Oc2cc(C(=O)Nc3cc(N4CCN(C)CC4)cc(C(F)(F)F)c3)ccc2C)ncn1`, the inhibition in [1] was -1.4%; in experiment [2], 4.5%; in [3], -8%; in [4], 5.4%.

In general, residual activity refers to the activity still measured, relative to the control. Turning to `CCN1CCN(Cc2ccc(NC(=O)c3ccc(C)c(/C=C/c4cnc5[nH]ccc5c4OC)c3)cc2C(F)(F)F)CC1`, the inhibition in [5] came out at 84%; in experiment [6], 100%; in experiment [7], 14.1%; in experiment [8], 14.7%. The values for the residual activity in experiment [9] and in [10] were 100% and 4.3%, respectively.

Take `CCN1CCN(Cc2ccc(NC(=O)c3ccc(C)c(Oc4ccnc5[nH]ccc45)c3)cc2C(F)(F)F)CC1`: the figures for the inhibition in experiment [11], in experiment [14] and in experiment [15] were 4.6%, 5.5% and 25.2%, respectively. For the same compound, the inhibition result in experiment [12] and in experiment [13] was “inactive” each time.

These data come from ChEMBL document CHEMBL5696442, “Discovery of type II inhibitors of TGFβ-activated kinase 1 (TAK1) and mitogen-activated protein kinase kinase kinase kinase 2 (MAP4K2)” (J Med Chem, 2015).
